Source: ChEMBL document CHEMBL3774372, “Design, physico-chemical properties and biological evaluation of some new N-[(phenoxy)alkyl]- and N-{2-[2-(phenoxy)ethoxy]ethyl}aminoalkanols as anticonvulsant agents” (Bioorg Med Chem, 2016)
The source made the active and inactive calls. No cut-off for these calls is given here.

What was measured:
[1] = test system: Mus musculus; test: Anticonvulsant activity in mouse assessed as protection against 6 Hz psychomotor seizure at 20 mg/kg, ip after […]; assay type: functional, organism-based
[2] = test system: Rattus norvegicus; test: Anticonvulsant activity in rat assessed as protection against maximal electric shock-induced seizures at 30 mg/kg, po measured after 4 hrs; assay type: functional, organism-based
Summary of the method: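 Rats dosed ip or orally as 0.5% methylcellulose suspension; maximal electroshock at listed time. Protection = abolition of hindlimb tonic extension; 4 rats per group, scored protected/tested.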

[3] = test system: Mus musculus; test: Anticonvulsant activity in mouse assessed as protection against 6 Hz psychomotor seizure at 20 mg/kg, ip after 0.5 hrs; assay type: functional, organism-based
Summary of the method: (§1)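 Suspension in 0.5% methylcellulose given ip to mice; corneal stimulation with 0.2 ms monopolar rectangular pulses at 6 Hz for 3 s from a constant current device, mice restrained then released to observation cage. Protected if normal exploratory behaviour resumed within 10 s of stimulation. Scored as protected/tested, 4 mice per group.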

[4] = MRT in CD1 mouse brain at 12.92 mg/kg, ip measured up to 240 mins by LC/ESI-MS/MS analysis; assay type: ADME, organism-based
[5] = Ratio of drug level in brain to plasma in CD1 mouse at 1 mg/kg, iv administered as single dose measured after 240 mins by LC/ESI-MS/MS analysis; assay type: ADME, organism-based; conditions: brain and plasma, read-out: BPR
[6] = Retention time of the compound in mouse liver microsomes at 20 uM preincubated for 15 mins followed by addition of NADPH-regenerating system measured after 5 to 90 mins by […] analysis; assay type: ADME
Summary of the method: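 Mouse liver microsomes (0.4 mg/mL) with test compound (20 µM) in 100 mM potassium phosphate, pH 7.4, were preincubated 15 min at 37 °C. An NADPH-regenerating system was then added and incubation ran 5–90 min at 37 °C. Levallorphan (20 µM) served as internal standard, and reactions were quenched with perchloric acid. The supernatant was analysed by UPLC/MS. Duplicate incubations.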

[7] = AUC (0 to infinity) in CD1 mouse brain at 12.92 mg/kg, ig measured up to 240 mins by LC/ESI-MS/MS analysis; assay type: ADME, organism-based; design: dose 12.92 mg/kg, route […], time infinity; conditions: po
[8] = test system: Mus musculus; test: Half life in CD1 mouse plasma at 12.92 mg/kg, ip measured up to 240 mins by LC/ESI-MS/MS analysis; assay type: ADME, organism-based; conditions: in vivo, 4 h
[9] = test system: Vibrio harveyi; test: Antimutagenic activity against Vibrio harveyi BB7XM assessed as inhibition of NQNO-induced mutagenicity after 48 hrs; assay type: functional
Summary of the method: (§2)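 V. harveyi cultures grown exponentially to A600 0.1 at 30 °C, exposed to test compound for 15 min, then to NQNO, and grown on to A600 0.3–0.4. 5 × 10⁶ cells plated on BOSS agar with neomycin (100, final). Neomycin-resistant colonies counted after 48 h at 30 °C. Result given as % inhibition of NQNO mutagenicity; three independent repeats.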

[10] = test system: Vibrio harveyi; test: Antimutagenic activity against Vibrio harveyi BB7X assessed as inhibition of NQNO-induced mutagenicity after 48 hrs; assay type: functional; summary of the method: as §2
[11] = test system: Vibrio harveyi; test: Mutagenicity in Vibrio harveyi BB7M assessed as number of colonies after 48 hrs (reference value: 13 to 14 no_unit); assay type: ADME, organism-based; conditions: in vivo
Summary of the method: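 Vibrio harveyi mutagenicity test: test compound was added to exponentially growing cultures (A600 = 0.1, 30 °C) and grown to OD600 0.3–0.4. Then 5 × 10^6 cells were plated on BOSS agar with neomycin (final 100 µg/mL) and incubated 48 h at 30 °C. Neomycin-resistant colonies were counted. Triplicate; controls were water, DMSO and NQNO 40 ng/mL.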

[12] = Cmax in CD1 mouse brain at 1 mg/kg, iv measured up to 240 mins by LC/ESI-MS/MS analysis; assay type: ADME, organism-based; design: dose 1 mg/kg, route intravenous
[13] = test system: Mus musculus; test: Tmax in CD1 mouse plasma at 12.92 mg/kg, ig measured up to 240 mins by LC/ESI-MS/MS analysis; assay type: ADME, organism-based; conditions: in vivo, po, 4 h
[14] = Tmax in CD1 mouse brain at 12.92 mg/kg, ig measured up to 240 mins by LC/ESI-MS/MS analysis; assay type: ADME, organism-based; conditions: po
[15] = test system: Mus musculus; test: AUC (0 to infinity) in CD1 mouse plasma at 12.92 mg/kg, ip measured up to 240 mins by LC/ESI-MS/MS analysis; assay type: ADME, organism-based; design: dose 12.92 mg/kg, route intraperitoneal, time infinity; conditions: in vivo, 4 h
[16] = test system: Mus musculus; test: Neurotoxicity in mouse at 100 mg/kg, ip after 0.5 hrs by rotarod test; assay type: toxicity, organism-based; conditions: in vivo
Summary of the method: (§3)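 Mice were dosed ip with compound suspended in 0.5% methylcellulose. Rotarod: a 1 in. knurled rod turning at 6 rpm. Neurotoxicity was scored as failure to stay on the rod for at least 1 min in each of three trials. Results are given as the number of animals affected out of the number tested.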

[17] = test system: Mus musculus; test: Cmax in CD1 mouse plasma at 12.92 mg/kg, ig measured up to 240 mins by LC/ESI-MS/MS analysis; assay type: ADME, organism-based; design: dose 12.92 mg/kg, route […]; conditions: in vivo, po, 4 h
[18] = Ratio of drug level in brain to plasma in CD1 mouse at 12.92 mg/kg, ip administered as single dose measured after 15 mins by LC/ESI-MS/MS analysis; assay type: ADME, organism-based; conditions: brain and plasma, read-out: BPR
[19] = Ratio of drug level in brain to plasma in CD1 mouse at 12.92 mg/kg, ig administered as single dose measured after 5 mins by LC/ESI-MS/MS analysis; assay type: ADME, organism-based; conditions: brain and plasma, po, read-out: BPR
[20] = Ratio of drug level in brain to plasma in CD1 mouse at 12.92 mg/kg, ip administered as single dose measured after 120 mins by LC/ESI-MS/MS analysis; assay type: ADME, organism-based; conditions: brain and plasma, read-out: BPR
[21] = test system: Mus musculus; test: Neurotoxicity in mouse at 30 mg/kg, ip after 0.5 hrs by rotarod test; assay type: toxicity, organism-based; conditions: in vivo; summary of the method: as §3
[22] = Cmax in CD1 mouse brain at 12.92 mg/kg, ip measured up to 240 mins by LC/ESI-MS/MS analysis; assay type: ADME, organism-based; design: dose 12.92 mg/kg, route intraperitoneal
[23] = test system: Mus musculus; test: Tmax in CD1 mouse plasma at 12.92 mg/kg, ip measured up to 240 mins by LC/ESI-MS/MS analysis; assay type: ADME, organism-based; conditions: in vivo, 4 h
[24] = test system: Mus musculus; test: Volume of distribution in steady state in CD1 mouse plasma at 1 mg/kg, iv measured up to 240 mins by LC/ESI-MS/MS analysis; assay type: ADME, organism-based; conditions: in vivo, 4 h
[25] = MRT in CD1 mouse plasma at 12.92 mg/kg, ig measured up to 240 mins by LC/ESI-MS/MS analysis; assay type: ADME, organism-based; conditions: po
[26] = Ratio of drug level in brain to plasma in CD1 mouse at 1 mg/kg, iv administered as single dose measured after 15 mins by LC/ESI-MS/MS analysis; assay type: ADME, organism-based; conditions: brain and plasma, read-out: BPR
[27] = test system: Rattus norvegicus; test: Anticonvulsant activity in pilocarpine-induced status epilepticus Sprague-Dawley rat model at 100 mg/kg, ip after 0.5 hrs during post stage 3 seizure; assay type: functional, organism-based
Summary of the method: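 Rats given pilocarpine 50 mg/kg ip and observed to first convulsive seizure (Racine stage 3–5, time zero); test drug then given ip in 0.5% methylcellulose. Efficacy = halting further stage 3–5 convulsive seizures; scored protected/tested, time after first stage 3 seizure.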

[28] = test system: Mus musculus; test: Anticonvulsant activity in mouse assessed as protection against 6 Hz psychomotor seizure at 50 mg/kg, ip after 0.5 hrs; assay type: functional, organism-based; summary of the method: as §1

With Cc1cccc(C)c1OCCOCCN[C@@H](C)CO the Activity [1] was “inactive”, the Activity [2] was “inactive” and the Activity [3] was “inactive”.

Work on Cc1cccc(C)c1OCCOCCN[C@H](C)CO.Cl yielded an MRT [4] of 83.1 min, a Kp at 4 h [5] of 2.98 and a Retention_time [6] of 3.81 min. For the same molecule, the AUC(0-inf) [7] was 1220 µg·h/mL, the t1/2 [8] was 77.2 min and the “inhibition (INH)” value [9] was 41%. The “inhibition (INH)” value [10] was 7%, the Activity [11] was 22 and the Cmax [12] was 11500 ng/mL. For the same molecule, the Tmax [13] was 5 min, the Tmax [14] was 5 min and the AUC [15] was 0.903 µg·h/mL. For the same molecule, the Activity [16] was “Toxic”, the Cmax [17] was 950 ng/mL and the Kp at […] [18] was 2.55. The Kp at 5 min [19] was 1.73, the Kp at 2 h [20] was 2.86 and the Activity [21] was “Non-toxic”. The Cmax [22] was 2360 ng/mL, the Tmax [23] was 5 min and the Vdss [24] was 0.8997 L/kg. The MRT [25] was 40.3 min and the Kp at […] [26] was 5.36.

With Cc1cccc(C)c1OCCOCCN[C@H](C)CO the Activity [27] was “inactive” and the Activity [28] was “Active”.
